PAFAH1B3 FP inh: PAFAH1B3 (human) inhibition | inhibition, % at 3.39 µM | AID 492972 | 340,000 compounds, 0.28% hits | recombinant PAFAH1B3, FP-rhodamine probe, fluorescence polarization;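 active = inhibition above the screen-wide average of all tested compounds plus 3 SD, cut at about 25% in these data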;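 note: 0% = enzyme with DMSO only and 100% = wells lacking PAFAH1B3 protein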
VIM-2 inhibitor: blocks Pseudomonas aeruginosa VIM-2 metallo-beta-lactamase; purified VIM-2, nitrocefin hydrolysis, epi-absorbance fluorescence; inhibition, % at 5.6 µM; 290,000 compounds, 0.89% hits; AID 1527;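 active = inhibition above the mean of all tested compounds plus 3 SD, cutoff set per screening run, cut at about 7.5% in these data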;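 note: red hydrolysis product quenches plate fluorescence so inhibitors raise well fluorescence; 0% = enzyme with DMSO and 100% = DMSO without enzyme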
pPAFAH inh: pPAFAH (human) enzyme inhibition | recombinant pPAFAH, FP-rhodamine probe fluorescence polarization | inhibition, % at 3.39 µM | 330,000 compounds, 1.5% hits;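 active = inhibition above the mean inhibition across the screen plus 3 SD, cut at about 25% in these data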;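 note: inhibitors block binding of the rhodamine activity-based probe so polarization drops; 0% = enzyme with DMSO and 100% = wells lacking pPAFAH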
Target sequence (Q13093 whole entry, looked up): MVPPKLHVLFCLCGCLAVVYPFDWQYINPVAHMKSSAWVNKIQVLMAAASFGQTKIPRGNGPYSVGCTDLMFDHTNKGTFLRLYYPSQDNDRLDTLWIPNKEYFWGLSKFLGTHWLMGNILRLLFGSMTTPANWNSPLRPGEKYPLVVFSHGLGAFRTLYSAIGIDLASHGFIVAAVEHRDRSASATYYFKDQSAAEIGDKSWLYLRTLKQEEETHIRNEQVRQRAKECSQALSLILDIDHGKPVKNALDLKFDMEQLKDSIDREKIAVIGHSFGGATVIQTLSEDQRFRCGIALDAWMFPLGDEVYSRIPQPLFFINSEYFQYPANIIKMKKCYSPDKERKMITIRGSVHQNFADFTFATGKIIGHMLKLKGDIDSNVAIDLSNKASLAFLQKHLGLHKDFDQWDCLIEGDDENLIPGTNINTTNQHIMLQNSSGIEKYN
PAFAH2 inh: PAFAH2 (human) inhibition; recombinant PAFAH2, FP-rhodamine activity probe, fluorescence polarization; inhibition, % at 3.39 µM; 340,000 compounds, 0.99% hits;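 active = inhibition above the mean over all tested compounds plus 3 SD, cut at about 30% in these data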;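 note: inhibitors block probe labeling of enzyme so polarization drops; 0% = enzyme with DMSO and 100% = wells lacking PAFAH2 protein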
PAFAH1B2 FP inh: blocks human PAF acetylhydrolase 1b catalytic subunit 2; recombinant PAFAH1B2, FP-rhodamine activity probe, fluorescence polarization; inhibition, % at 3.39 µM; 340,000 compounds, 1.2% hits; AID 492953;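 active = inhibition above the mean of all tested compounds plus 3 SD, cut at about 24% in these data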;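 note: 0% = enzyme with DMSO and 100% = wells lacking PAFAH1B2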
IMP-1 inhibitor: blocks Pseudomonas aeruginosa IMP-1 metallo-beta-lactamase | inhibition, % at 5.6 µM | 290,000 compounds, 0.45% hits | purified IMP-1, nitrocefin hydrolysis, epi-absorbance fluorescence;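 active = inhibition above the mean plus 3 SD of all compounds in the same screening run, cut at about 4.5% in these data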;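 note: 0% = IMP-1 with DMSO and 100% = DMSO wells lacking enzyme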
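Test system: recombinant IMP-1 enzyme, purified / Medium: HEPES buffer pH 7.1 with ZnSO4 and Brij 35 / Doses: single dose, 5.6 µM / Times: 25 °C, 15 min preincubation, 25 min reaction / Detection: Epi-absorbance via hydrolysed-nitrocefin quenching of white-plate fluorescence, 480/530 nm, EDTA stop / Evaluation: percent inhibition from optical density relative to buffer-blank wells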
PAFAH2 confirm: PAFAH2 (human) inhibition, confirmed; shares compounds with PAFAH2 inh; recombinant PAFAH2, FP-rhodamine activity probe, fluorescence polarization; inhibition, % at 3.39 µM; 2,300 compounds, 65% hits; AID 493030;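 active = mean inhibition over three repeats above a set limit taken from the earlier primary screen, cut at about 30% in these data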;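 note: inhibitor blocks binding of rhodamine activity probe so polarization falls; 0% = enzyme with DMSO and 100% = wells lacking PAFAH2 protein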
* hit, by the source's call; x = no result given. Rows were chosen to be rich in hits. Some 3.6% of all compounds tested hit in one or more screens of this group.

SMILES	PAFAH1B3 FP inh	VIM-2 inhibitor	pPAFAH inh	PAFAH2 inh	PAFAH1B2 FP inh	IMP-1 inhibitor	PAFAH2 confirm
CCC(=O)c1ccc(OCC(=O)OCC(=O)NCCC2=CCCCC2)cc1	0	x	3	0	0	x	x
CCOC(=O)Cn1nc(Cc2ccccc2)c2ccccc2c1=O	5	-1	2	-3	0	1	x
COc1cc(/C=C/C(=O)OCC(=O)NCc2ccccc2OC)ccc1O	15	x	9	50*	11	x	49*
CC(C)C(=O)N1CCN(c2ccccc2NC(=O)c2cccc3ccccc23)CC1	8	-2	-1	-1	-3	-1	x
CCOc1ccc(C(=O)OCC(=O)NCc2ccco2)cc1OCC	4	-1	10	74*	8	2	46*
CC(C)CNC(=O)COC(=O)c1n[nH]c2ccccc12	7	0	1	56*	4	0	39*
CC1CCN(C(=O)COC(=O)c2ccc3c(c2)OCO3)CC1	6	0	0	39*	-5	-2	19
O=C(Oc1ccc(OC(=O)N2CCCCC2)cc1)N1CCCCC1	x	-3	0	x	x	-1	x
Cc1ccccc1C(=O)Nc1cccc(-c2ccc3nncn3n2)c1	3	1	4	0	2	-2	x
COc1cc2nc(-c3cccs3)oc(=O)c2cc1OC	17	0	-2	41*	0	-1	23
CN(C(=O)C(=O)c1cn(CC(=O)N2CCCC2)c2ccccc12)C1CCCCC1	1	-2	-1	9	-4	-2	x
Cc1cc(-c2nc3ccccc3c(=O)o2)ccc1[N+](=O)[O-]	9	1	-5	70*	3	-4	70*
CC(=O)N1CCN(S(=O)(=O)c2cccc(C(=O)OCC(=O)Nc3c(Cl)cccc3C(F)(F)F)c2)CC1	2	x	x	44*	4	x	32*
Oc1c(C=Nc2ccccc2)sc2ccccc12	7	1	4	1	1	-2	x
Nc1ccc(C(=O)OCC(=O)Nc2cc([N+](=O)[O-])ccc2F)cc1	-6	1	12	83*	0	-1	82*
N#CC1=C2SCN(c3ccccc3)CN2C(=O)CC1c1cccs1 (configuration not stated)	5	1	24	2	5	1	x
Cc1ncc(CO)c2cc(S(=O)(=O)c3ccc(F)cc3)c(=O)oc12	-7	-3	-3	1	3	-3	x
Cc1cccc(NC(=O)COC(=O)c2cc(C)oc2C)c1	1	-1	-2	75*	-1	-1	79*
O=C(N/N=C/c1ccc([N+](=O)[O-])o1)c1cc2c(ccc3ccccc32)o1	2	-2	x	17	2	-2	x
COC(=O)c1c(C)[nH]c(C(=O)OCc2csc(CC(=O)Nc3ccccc3C)n2)c1C	9	x	-4	-1	0	x	x
Cc1ccc(C(=O)NCCSc2c(C)[nH]c3ccccc23)cc1[N+](=O)[O-]	6	-2	6	30*	8	0	19
COc1ccc(O)c(C(=O)c2cnn(C(=O)c3cc(C)oc3C)c2)c1	3	-3	2	41*	5	-4	21
CCOC(=O)CSc1nc2sc3c(c2c(=O)n1-c1ccc(OC)cc1)CCN(C)C3	1	-1	x	2	-1	-3	x
O=C(COC(=O)c1ccccc1)NCCC1=CCCCC1	0	0	9	35*	2	-1	31*
COc1ccc(-n2cc(-c3ccccc3)c3c(N4CCN(CCO)CC4)ncnc32)cc1	-1	3	23	-1	-1	-5	x
CN(Cc1nccs1)C(=O)C1CCC(=O)N(CCCc2ccccc2)C1 (configuration not stated)	5	-2	x	31*	-1	-2	20
Fc1cccc(CSc2nnc3c(n2)[nH]c2ccccc23)c1	-3	-1	-9	-4	2	-1	x
